We go through 26 compounds from ChEMBL document CHEMBL2321752, “A potent and highly efficacious Bcl-2/Bcl-xL inhibitor” (J Med Chem, 2013).

The target of assay [1] is Apoptosis regulator Bcl-2 (Homo sapiens, UniProt P10415). Description: Binding affinity to BCL2 (unknown origin) after 2 hrs by fluorescence polarization assay. In short, it runs like this:
(§1)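 Competitive FP binding assay. Preformed protein/fluorescent probe complexes were used at 1.5/1 nM for Bcl-2, 10/2 nM for Bcl-xL and 20/2 nM for Mcl-1. These were mixed with serially diluted inhibitor and shaken gently for 2 h at room temperature before millipolarization was read. IC50 came from nonlinear regression, and Ki was calculated from IC50.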

In assay [2] the target is Bcl-2-like protein 1 (Homo sapiens, UniProt Q07817). Description: Binding affinity to BCL-XL (unknown origin) after 2 hrs by fluorescence polarization assay. In short, it runs like this:
as §1

The nature of assay [3]: Cytotoxicity against human NCI-H146 cells assessed as growth inhibition after 4 days by WST assay. Type of assay: functional, cell-based. The settings on record: NCI-H146, 96 h.
The subject of assay [4] is NCI-H1417. Description: Cytotoxicity against human NCI-H1417 cells assessed as growth inhibition after 4 days by WST assay. The note with it: NCI-H1417, 96 h. Format: functional, cell-based. A digest of the protocol:
(§2)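 Human small-cell lung cancer line from ATCC, kept in RPMI-1640 with 10% FBS. Cells were exposed to serial compound concentrations for 4 days. WST-8 dye was then added for a further 1–2 h and absorbance read at 450 nm. IC50 was derived from absorbance of treated versus untreated cells. At least three independent experiments per cell line; standard deviation reported.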

The subject of assay [5] is NCI-H1963. Description: Cytotoxicity against human NCI-H1963 cells assessed as growth inhibition after 4 days by WST assay. Format: functional, cell-based. The settings on record: NCI-H1963, 96 h. A digest of the protocol: as §2
Assay [6] relates to NCI-H187. The assay can be described thus: Cytotoxicity against human NCI-H187 cells assessed as growth inhibition after 4 days by WST assay. Format: functional, cell-based. The settings on record: NCI-H187, 96 h. A digest of the protocol:
as §2

Molecules are shown by their SMILES.

Chain of Bcl-2-like protein 1 (Q07817 whole entry): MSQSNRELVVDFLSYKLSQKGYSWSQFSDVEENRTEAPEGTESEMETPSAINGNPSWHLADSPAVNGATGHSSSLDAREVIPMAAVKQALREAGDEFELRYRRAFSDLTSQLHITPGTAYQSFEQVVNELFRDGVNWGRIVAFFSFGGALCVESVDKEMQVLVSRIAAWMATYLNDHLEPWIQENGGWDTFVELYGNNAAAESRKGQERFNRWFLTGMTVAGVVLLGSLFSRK
Chain of Apoptosis regulator Bcl-2 (P10415 whole entry): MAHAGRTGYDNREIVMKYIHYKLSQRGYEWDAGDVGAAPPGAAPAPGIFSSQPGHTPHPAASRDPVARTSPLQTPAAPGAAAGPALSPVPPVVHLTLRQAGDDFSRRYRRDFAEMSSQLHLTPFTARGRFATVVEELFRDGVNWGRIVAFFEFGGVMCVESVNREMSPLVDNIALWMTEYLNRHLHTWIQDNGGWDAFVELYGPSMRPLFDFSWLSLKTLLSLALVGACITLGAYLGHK

Consider `CN(C)CC[C@H](CSc1ccccc1)Nc1ccc(S(=O)(=O)Nc2ccc(N3CCN(c4cccc(-c5cncn5-c5ccc(Cl)cc5)c4)CC3)cc2)cc1[N+](=O)[O-]`, for which the figures for the IC50 in assay [1], in assay [2] and in assay [3] were 46 nM, 18 nM and > 10000 nM, respectively.
Taken in the same sequence, the figures for `Cc1c(Cl)c(-c2cccc(N3CCN(c4ccc(NS(=O)(=O)c5ccc(N[C@H](CCN(C)C)CSc6ccccc6)c([N+](=O)[O-])c5)cc4)CC3)c2)c(-c2ccc(Cl)cc2)n1C` were 260 nM, 12 nM and > 1000 nM.
With `Cc1cc(-c2cccc(N3CCN(c4ccc(NS(=O)(=O)c5ccc(N[C@H](CCN(C)C)CSc6ccccc6)c([N+](=O)[O-])c5)cc4)CC3)c2)c(-c2ccc(Cl)cc2)n1C`, the IC50 in assay [3] is > 10000 nM.
Regarding `CN(C)CC[C@H](CSc1ccccc1)Nc1ccc(S(=O)(=O)Nc2ccc(N3CCN(c4cccc(-c5cn(C)nc5-c5ccc(Cl)cc5)c4)CC3)cc2)cc1[N+](=O)[O-]`, the concentration for half-maximal inhibition (IC50) in assay [1] is 140 nM; in assay [2] it was 26 nM; in assay [3], > 10000 nM.
Taken in the same sequence, the figures for `CN(C)CC[C@H](CSc1ccccc1)Nc1ccc(S(=O)(=O)Nc2ccc(N3CCN(c4cccc(-c5cnoc5-c5ccc(Cl)cc5)c4)CC3)cc2)cc1[N+](=O)[O-]` were 350 nM, 22 nM and > 10000 nM.
Taken in the same sequence, the figures for `CN(C)CC[C@H](CSc1ccccc1)Nc1ccc(S(=O)(=O)Nc2ccc(N3CCN(c4cccc(-c5cnn(C)c5-c5ccc(Cl)cc5)c4)CC3)cc2)cc1[N+](=O)[O-]` were 210 nM, 15 nM and > 10000 nM.
`CCn1c(C)c(C(=O)O)c(-c2cccc(N3CCN(c4ccc(NS(=O)(=O)c5ccc(N[C@H](CCN(C)C)CSc6ccccc6)c([N+](=O)[O-])c5)cc4)CC3)c2)c1-c1ccc(Cl)cc1` returned an IC50 in assay [1] of 2 nM.
On to `CN(C)CC[C@H](CSc1ccccc1)Nc1ccc(S(=O)(=O)Nc2ccc(N3CCN(c4cccc(-c5c(C(=O)NS(C)(=O)=O)ncn5-c5ccc(Cl)cc5)c4)CC3)cc2)cc1[N+](=O)[O-]`, for which the half-maximal inhibitory concentration (IC50) in assay [1] was 3.8 nM; in assay [2], 8.3 nM; in assay [3], > 1000 nM.
Taken in the same sequence, the figures for `CCCCn1c(C)c(C(=O)O)c(-c2cccc(N3CCN(c4ccc(NS(=O)(=O)c5ccc(N[C@H](CCN(C)C)CSc6ccccc6)c([N+](=O)[O-])c5)cc4)CC3)c2)c1-c1ccc(Cl)cc1` were 23 nM, 16 nM and 67 nM.
With `Cc1c(C(=O)O)c(-c2cccc(N3CCN(c4ccc(NS(=O)(=O)c5ccc(N[C@H](CCN(C)C)CSc6ccccc6)c([N+](=O)[O-])c5)cc4)CC3)c2)c(-c2ccc(Cl)cc2)n1C`, in assay [1], the 50% inhibitory concentration (IC50) is 1.3 nM.
`CN(C)CC[C@H](CSc1ccccc1)Nc1ccc(S(=O)(=O)Nc2ccc(N3CCN(c4cccc(-c5c(C(=O)O)c(C(F)(F)F)n(C)c5-c5ccc(Cl)cc5)c4)CC3)cc2)cc1[N+](=O)[O-]`: the half-inhibitory concentration (IC50) worked out at 1.1 nM in assay [1], 6 nM in assay [2] and 496 nM in assay [3].
Taken in the same sequence, the figures for `Cc1c(C(=O)N2CC(C)(O)C2)c(-c2cccc(N3CCN(c4ccc(NS(=O)(=O)c5ccc(N[C@H](CCN(C)C)CSc6ccccc6)c([N+](=O)[O-])c5)cc4)CC3)c2)c(-c2ccc(Cl)cc2)n1C` were 5.6 nM, 9.4 nM and 66 nM.
On to `Cc1c(C#N)c(-c2cccc(N3CCN(c4ccc(NS(=O)(=O)c5ccc(N[C@H](CCN(C)C)CSc6ccccc6)c([N+](=O)[O-])c5)cc4)CC3)c2)c(-c2ccc(Cl)cc2)n1C`, for which the IC50 came to 17 nM in assay [1], 4.5 nM in assay [2] and 491 nM in assay [3].
Taken in the same sequence, the figures for `CN(C)CC[C@H](CSc1ccccc1)Nc1ccc(S(=O)(=O)Nc2ccc(N3CCN(c4cccc(-c5c(C(=O)O)c(Cl)n(C)c5-c5ccc(Cl)cc5)c4)CC3)cc2)cc1[N+](=O)[O-]` were 1.5 nM, 4.7 nM and 100 nM.
In the case of `CC1(C)CCC(c2ccc(Cl)cc2)=C(CN2CCN(c3ccc(C(=O)NS(=O)(=O)c4ccc(N[C@H](CCN5CCOCC5)CSc5ccccc5)c(S(=O)(=O)C(F)(F)F)c4)cc3)CC2)C1` [NAVITOCLAX], the half-inhibitory concentration (IC50) was determined as 54.2 nM in assay [4], 26.6 nM in assay [5] and 38.4 nM in assay [6].
With `Cc1c(C(=O)N[C@H]2C[C@@](C)(O)C2)c(-c2cccc(N3CCN(c4ccc(NS(=O)(=O)c5ccc(N[C@H](CCN(C)C)CSc6ccccc6)c([N+](=O)[O-])c5)cc4)CC3)c2)c(-c2ccc(Cl)cc2)n1C`, the IC50 in assay [1] turned out to be 7.5 nM; in assay [2] it was 15 nM; in assay [3] it was 12 nM.
Taken in the same sequence, the figures for `Cc1c(C(N)=O)c(-c2cccc(N3CCN(c4ccc(NS(=O)(=O)c5ccc(N[C@H](CCN(C)C)CSc6ccccc6)c([N+](=O)[O-])c5)cc4)CC3)c2)c(-c2ccc(Cl)cc2)n1C` were 19 nM, 14 nM and 245 nM.
Taken in the same sequence, the figures for `CN(C)CC[C@H](CSc1ccccc1)Nc1ccc(S(=O)(=O)Nc2ccc(N3CCN(c4cccc(-c5c(C(=O)O)nn(C)c5-c5ccc(Cl)cc5)c4)CC3)cc2)cc1[N+](=O)[O-]` were 7.1 nM, 6.1 nM and > 1000 nM.
As for `Cc1c(C(=O)NS(C)(=O)=O)c(-c2cccc(N3CCN(c4ccc(NS(=O)(=O)c5ccc(N[C@H](CCN(C)C)CSc6ccccc6)c([N+](=O)[O-])c5)cc4)CC3)c2)c(-c2ccc(Cl)cc2)n1C`, the IC50 is 0.9 nM in assay [1] and 38 nM in assay [3].
On to `CN(C)CC[C@H](CSc1ccccc1)Nc1ccc(S(=O)(=O)Nc2ccc(N3CCN(c4cccc(-c5ccnn5-c5ccc(Cl)cc5)c4)CC3)cc2)cc1[N+](=O)[O-]`, for which the IC50 in assay [1] is 110 nM; in assay [2] it was 32 nM; in assay [3], > 10000 nM.
`CN(C)CC[C@H](CSc1ccccc1)Nc1ccc(S(=O)(=O)NC(=O)c2ccc(N3CCN(Cc4ccccc4-c4ccc(Cl)cc4)CC3)cc2)cc1[N+](=O)[O-]` [ABT 737]: the concentration for half-maximal inhibition (IC50) was 173 nM in assay [4], 54 nM in assay [5] and 138 nM in assay [6].
With `CN(C)CC[C@H](CSc1ccccc1)Nc1ccc(S(=O)(=O)Nc2ccc(N3CCN(c4cccc(-c5c(C(=O)NS(C)(=O)=O)cnn5-c5ccc(Cl)cc5)c4)CC3)cc2)cc1[N+](=O)[O-]`, the IC50 in assay [1] is 5.4 nM; in assay [2] it was 5 nM; in assay [3], > 1000 nM.
In the case of `Cc1c(C(F)(F)F)c(-c2cccc(N3CCN(c4ccc(NS(=O)(=O)c5ccc(N[C@H](CCN(C)C)CSc6ccccc6)c([N+](=O)[O-])c5)cc4)CC3)c2)c(-c2ccc(Cl)cc2)n1C`, the concentration for half-maximal inhibition (IC50) is 271 nM in assay [1], 13 nM in assay [2] and > 1000 nM in assay [3].
Taken in the same sequence, the figures for `CN(C)CC[C@H](CSc1ccccc1)Nc1ccc(S(=O)(=O)Nc2ccc(N3CCN(c4cccc(-c5c(-c6ccc(Cl)cc6)nn(C)c5C(=O)O)c4)CC3)cc2)cc1[N+](=O)[O-]` were 3.7 nM, 5.9 nM and 541 nM.
Taken in the same sequence, the figures for `Cc1oc(-c2ccc(Cl)cc2)c(-c2cccc(N3CCN(c4ccc(NS(=O)(=O)c5ccc(N[C@H](CCN(C)C)CSc6ccccc6)c([N+](=O)[O-])c5)cc4)CC3)c2)c1C(=O)O` were 3.8 nM, 4.7 nM and 199 nM.
Consider `CCCn1c(C)c(C(=O)O)c(-c2cccc(N3CCN(c4ccc(NS(=O)(=O)c5ccc(N[C@H](CCN(C)C)CSc6ccccc6)c([N+](=O)[O-])c5)cc4)CC3)c2)c1-c1ccc(Cl)cc1`, for which the results for the IC50 in assay [1], in assay [2] and in assay [3] were 10 nM, 8.2 nM and 42 nM, respectively.
